Source: ChEMBL document CHEMBL4433218, “Behind the Mirror: Chirality Tunes the Reactivity and Cytotoxicity of Chloropiperidines as Potential Anticancer Agents” (ACS Med Chem Lett, 2019)
Calls of active or inactive are those of the source. No cut-off for these calls is given here.

How the values were obtained:
DNA [1] = experiment: Induction of Escherichia coli pBR322 DNA cleavage in BPE buffer at 5 to 50 uM incubated for 2 hrs by electrophoresis method; assay type: nucleic-acid assay
In short: (§1)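 Supercoiled pBR322 plasmid (120 ng) incubated with compound at 5 and 50 μM in BPE buffer, 37 °C. Dilutions freshly made in water from 10 mM DMSO stock and added to DNA immediately. Supercoiled, open circular and linear forms resolved on 1% agarose in TAE and stained with GelRed.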

DNA [2] = experiment: Induction of Escherichia coli pBR322 DNA cleavage in BPE buffer at 5 to 50 uM incubated for 18 hrs by electrophoresis method; assay type: nucleic-acid assay; in short: as §1
HCT-15 = experiment: Cytotoxicity against human HCT15 cells assessed as reduction in cell viability incubated for 72 hrs by MTT assay; assay type: functional, cell-based; conditions: HCT-15, 72 h
In short: (§2)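 Cell lines kept in log phase at 37 °C, 5% CO2 in RPMI-1640 with 10% fetal calf serum, penicillin 50 units/mL, streptomycin 50 μg/mL, 2 mM L-glutamine. Compounds dissolved in DMSO and added to medium at 0.5% final solvent. Treatment 72 h. Viability read by MTT. IC50 calculated.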

[3] = Stability in pH 7.4 PBS buffer incubated for 1 hr by UPLC-MS analysis; assay type: physicochemical; conditions: pH 7.4, 1 h
BXPC-3 = experiment: Cytotoxicity against human BxPC3 cells assessed as reduction in cell viability incubated for 72 hrs by MTT assay; assay type: functional, cell-based; conditions: BXPC-3, 72 h; in short: as §2
[4] = biological target: DNA topoisomerase 2-alpha (Homo sapiens) (UniProt P11388); experiment: Inhibition of human DNA topoisomerase-2alpha mediated decatenation using kinetoplast DNA as substrate at 5 to 50 uM incubated for 2 to 18 hrs
In short: (§3)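 Human topoisomerase IIα decatenation of kinetoplast DNA, run with a commercial kit. Substrate DNA incubated with compound at 37 °C for 2 and 18 h.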

2008 = experiment: Cytotoxicity against human 2008 cells assessed as reduction in cell viability incubated for 72 hrs by MTT assay; assay type: functional, cell-based; conditions: Homo sapiens, 2008, 72 h; in short: as §2
[5] = Permeability across PVDF membrane in PBS buffer of pH 7.4 at 500 uM incubated for 1 hr by UPLC-MS based PAMPA assay; assay type: ADME; conditions: pH 7.4, 1 h
In short: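 Donor: 500 μM compound in PBS pH 7.4, made from 10 mM DMSO stock. Acceptor: PBS with 5% DMSO. Filter coated with 1% L-α-phosphatidylcholine in n-dodecane. 1 h at room temperature. Initial, donor and acceptor samples quantified by UPLC-MS (C18, 0.1% formic acid water/acetonitrile gradient) against 20 μM caffeine internal standard. Membrane fraction taken by difference. Unreacted and reacted species summed.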

[6] = Induction of dsDNA (unknown origin) alkylation in BPE buffer at 50 uM incubated for 18 hrs by ESI-MS analysis
In short: (§4)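 Duplex oligodeoxynucleotide at 2 μM final, incubated with compound at 50 μM final in BPE buffer, 37 °C. Compound diluted in water from 10 mM DMSO stock just before use. Analysed by direct-infusion ESI-MS on an Orbitrap in 150 mM ammonium acetate. Adducts and abasic species assigned by mass, 6− charge state.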

[7] = Induction of dsDNA (unknown origin) alkylation in BPE buffer at 50 uM incubated for 2 hrs by ESI-MS analysis; in short: as §4
[8] = biological target: DNA topoisomerase 2-alpha (Homo sapiens) (UniProt P11388); experiment: Inhibition of human DNA topoisomerase-2alpha mediated decatenation using kinetoplast DNA as substrate at 50 uM incubated for 18 hrs; in short: as §3

DNA topoisomerase 2-alpha (Homo sapiens), sequence (P11388 whole entry): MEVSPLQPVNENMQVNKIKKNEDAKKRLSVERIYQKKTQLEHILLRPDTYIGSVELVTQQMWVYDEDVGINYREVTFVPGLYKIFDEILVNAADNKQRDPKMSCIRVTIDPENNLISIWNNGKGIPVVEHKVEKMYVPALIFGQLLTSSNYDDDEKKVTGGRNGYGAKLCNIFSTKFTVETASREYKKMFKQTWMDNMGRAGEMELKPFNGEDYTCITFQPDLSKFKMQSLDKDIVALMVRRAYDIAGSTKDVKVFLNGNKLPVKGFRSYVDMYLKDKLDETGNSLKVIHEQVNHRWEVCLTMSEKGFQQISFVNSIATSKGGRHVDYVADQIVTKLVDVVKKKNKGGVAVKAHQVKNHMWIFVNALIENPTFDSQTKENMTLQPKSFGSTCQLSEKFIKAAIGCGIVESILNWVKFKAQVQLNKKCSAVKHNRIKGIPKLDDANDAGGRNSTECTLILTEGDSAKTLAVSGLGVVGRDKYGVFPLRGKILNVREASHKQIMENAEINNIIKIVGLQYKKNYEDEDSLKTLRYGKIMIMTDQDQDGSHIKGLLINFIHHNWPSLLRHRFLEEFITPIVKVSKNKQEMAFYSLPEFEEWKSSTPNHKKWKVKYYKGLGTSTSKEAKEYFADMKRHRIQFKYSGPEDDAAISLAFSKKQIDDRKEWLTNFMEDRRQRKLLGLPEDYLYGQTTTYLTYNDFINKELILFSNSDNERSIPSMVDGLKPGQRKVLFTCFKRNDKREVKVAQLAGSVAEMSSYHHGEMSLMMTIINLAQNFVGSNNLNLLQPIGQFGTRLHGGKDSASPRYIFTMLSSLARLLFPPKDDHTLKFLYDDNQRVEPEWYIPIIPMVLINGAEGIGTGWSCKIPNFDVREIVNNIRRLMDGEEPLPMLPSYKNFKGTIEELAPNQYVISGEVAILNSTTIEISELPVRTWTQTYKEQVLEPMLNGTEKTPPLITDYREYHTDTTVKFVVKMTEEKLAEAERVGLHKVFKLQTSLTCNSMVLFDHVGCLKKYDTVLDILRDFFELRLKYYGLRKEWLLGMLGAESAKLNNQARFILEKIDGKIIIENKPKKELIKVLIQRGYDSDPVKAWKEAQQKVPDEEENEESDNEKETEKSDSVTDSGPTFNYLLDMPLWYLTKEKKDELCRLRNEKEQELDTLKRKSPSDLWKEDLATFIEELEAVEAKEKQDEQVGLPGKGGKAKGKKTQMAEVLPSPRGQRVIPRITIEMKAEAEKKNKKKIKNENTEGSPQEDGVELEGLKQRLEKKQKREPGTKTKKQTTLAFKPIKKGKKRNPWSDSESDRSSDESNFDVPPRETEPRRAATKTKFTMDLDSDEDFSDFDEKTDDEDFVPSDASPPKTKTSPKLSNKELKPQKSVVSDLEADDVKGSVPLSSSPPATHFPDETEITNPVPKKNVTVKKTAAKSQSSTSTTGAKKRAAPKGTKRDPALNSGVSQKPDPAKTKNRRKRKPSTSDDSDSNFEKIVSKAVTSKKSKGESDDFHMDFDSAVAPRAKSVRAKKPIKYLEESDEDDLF

SMILES	Activity (DNA [1])	Activity (DNA [2])	IC50 (HCT-15) [nM]	Stability [3]	IC50 (BXPC-3) [nM]	inhibition [4]	IC50 2008 [nM]	permeability [5]	Activity [6]	Activity [7]	inhibition [8]
CCCCN1CCC[C@H](Cl)C1	inactive	Active	181	Stable	7	inactive	102	Permeable			
CCCCN1CCC[C@@H](Cl)C1	inactive	Active	5640	Stable	274	inactive	4600	Permeable			
CCCCN1CCCC(Cl)C1 (racemic)	inactive	Active	474	Stable	57		329		Active	inactive	
O=C(O)CCCc1ccc(N(CCCl)CCCl)cc1 [CHLORAMBUCIL]	inactive	Active	49700		75300		12500				
CCCCN1CC(Cl)CC(C)(C)C1 (racemic)	inactive	Active	254	Stable	24		174	Impermeable	Active	Active	Active
CC1(C)CC(Cl)CN(Cc2ccccc2)C1 (racemic)	inactive	Active	300	Stable	6		107	Impermeable			Active
